Columns and labels:
[1] = tested on: Influenza B virus; assay: Antiviral activity against oseltamivir resistant Victoria lineage of Influenza B virus (B/Brisbane/60/2008) BX-35 infected in MDCK cells assessed as inhibition of virus-induced cytopathic effect measured after 45 hrs by CellTiter-Glo luminescence assay; format: functional, organism-based; details: B/Brisbane/60/2008 BX-35, MDCK
Procedure, shortened: (§1)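 MDCK cells (5,000/well) were seeded one day before infection. Infection medium was high-glucose DMEM with 1% FBS and trypsin (1 μg/mL). Compounds were added at various concentrations and cells infected at MOI 0.1. After 45 h, viability was read by CellTiter-Glo luminescence. IC50 was taken from dose-response curves, as the mean of duplicate samples from three independent experiments.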

[2] = tested on: Influenza B virus; assay: Antiviral activity against oseltamivir resistant Yamagata lineage of Influenza B virus (B/Massachusetts/2/2012) BX-51B infected in MDCK cells assessed as inhibition of virus-induced cytopathic effect measured after 45 hrs by CellTiter-Glo luminescence assay; format: functional, organism-based; details: B/Massachusetts/02/2012 BX-51B; procedure, shortened: as §1

Structure (SMILES)	IC50 [1]	IC50 [2]
CC1(C)CC[C@]2(C(=O)N[C@@H](CCCNC(=N)N)C(=O)O)CC[C@]3(C)C(=CC[C@@H]4[C@@]5(C)CC[C@H](O)C(C)(C)[C@@H]5CC[C@]43C)[C@@H]2C1	61.6 µM	45.8 µM
CCOC(=O)C1=C[C@@H](OC(CC)CC)[C@H](NC(C)=O)[C@@H](N)C1 [OSELTAMIVIR PHOSPHATE]	> 100 µM	> 100 µM

Reference: ChEMBL document CHEMBL4406875, “Design, synthesis and biological evaluation of amino acids-oleanolic acid conjugates as influenza virus inhibitors” (Bioorg Med Chem, 2019)
